Experimental findings from ChEMBL document CHEMBL4024792, “(N-Hydroxycarbonylbenylamino)quinolines as Selective Histone Deacetylase 6 Inhibitors Suppress Growth of Multiple Myeloma in Vitro and in Vivo” (J Med Chem, 2018) are described below.

pIC50: −log10 of the molar value. Activity calls are given as the source filed them. No cut-off for these calls is given here.

One data set concerns the target Histone deacetylase 1 (Homo sapiens, UniProt Q13547). As to the kind of experiment: Inhibition of full length recombinant human C-terminal FLAG/His-tagged HDAC1 expressed in baculovirus infected sf21 cells using RHK-K(Ac)-AMC as substrate after 60 mins by fluorescence assay.
Data set [1] has as its target T1, Protein deacetylase HDAC6 (Homo sapiens) (UniProt Q9UBN7).
T1 sequence (whole entry): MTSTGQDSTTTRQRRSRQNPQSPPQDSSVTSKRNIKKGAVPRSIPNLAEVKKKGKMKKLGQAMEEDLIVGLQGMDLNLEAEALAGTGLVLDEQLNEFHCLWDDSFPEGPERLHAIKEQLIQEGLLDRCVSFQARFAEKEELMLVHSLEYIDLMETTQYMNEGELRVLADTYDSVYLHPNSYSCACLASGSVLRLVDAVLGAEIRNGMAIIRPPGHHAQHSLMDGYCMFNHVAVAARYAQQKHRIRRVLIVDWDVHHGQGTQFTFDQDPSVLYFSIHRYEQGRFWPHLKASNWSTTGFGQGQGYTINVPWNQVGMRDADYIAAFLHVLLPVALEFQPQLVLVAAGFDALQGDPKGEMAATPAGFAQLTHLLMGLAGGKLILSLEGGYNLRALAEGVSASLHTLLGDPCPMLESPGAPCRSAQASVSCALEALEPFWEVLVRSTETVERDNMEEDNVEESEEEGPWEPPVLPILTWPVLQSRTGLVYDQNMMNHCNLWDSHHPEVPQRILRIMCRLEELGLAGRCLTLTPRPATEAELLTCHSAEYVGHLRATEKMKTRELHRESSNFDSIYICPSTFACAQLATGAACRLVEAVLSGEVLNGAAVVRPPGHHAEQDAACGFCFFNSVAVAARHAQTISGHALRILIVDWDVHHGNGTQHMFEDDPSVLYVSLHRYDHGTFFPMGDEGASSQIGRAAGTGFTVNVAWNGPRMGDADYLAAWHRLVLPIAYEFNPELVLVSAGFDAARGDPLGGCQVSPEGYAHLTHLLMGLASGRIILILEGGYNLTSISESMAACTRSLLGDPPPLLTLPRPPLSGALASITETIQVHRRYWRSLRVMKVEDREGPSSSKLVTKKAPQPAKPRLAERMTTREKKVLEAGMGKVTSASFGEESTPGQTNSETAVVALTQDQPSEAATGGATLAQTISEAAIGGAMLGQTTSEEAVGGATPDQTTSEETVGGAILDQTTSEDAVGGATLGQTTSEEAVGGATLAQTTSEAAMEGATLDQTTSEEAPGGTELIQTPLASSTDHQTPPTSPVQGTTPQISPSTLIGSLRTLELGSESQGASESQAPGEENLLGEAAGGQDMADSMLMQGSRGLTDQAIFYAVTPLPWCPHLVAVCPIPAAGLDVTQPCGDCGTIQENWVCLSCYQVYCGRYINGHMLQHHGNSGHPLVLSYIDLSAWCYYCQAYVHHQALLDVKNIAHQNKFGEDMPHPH
As to the kind of experiment: Inhibition of HDAC6 in human RPMI8226 cells assessed as increase in acetylated tubulin level by immunoblot analysis relative to control. The class given is cell-based. An outline of the steps:
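Multiple myeloma cells harvested in Tris-HCl lysis buffer (pH 7.4) with protease and phosphatase inhibitors, then centrifuged 17,000 g for 30 min at 4 °C. Lysates immunoblotted with specific antibodies for acetylated α-tubulin. Signal detected by ECL on film.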

The target in the next data set is Histone deacetylase 4 (Homo sapiens, UniProt P56524). As to the kind of experiment: Inhibition of recombinant human C-terminal His-tagged/N-terminal GST-tagged HDAC4 (627 to 1084 residues) expressed in insect cells using Boc-K(Ac)-AMC as substrate after 60 mins by fluorescence assay.
Data set [2] can be described thus: Apparent permeability from apical to basolateral side in human Caco2 cells assessed as drug recovery at 10 uM after 2 hrs by LC-MS/MS analysis. Format: ADME, cell-based. The settings on record: Caco-2, read-out: Drug recovery. An outline of the steps: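 Caco-2 cells seeded at 8.4 × 10^4 cells/cm2 on polycarbonate inserts for 21 days. For A→B, donor was apical (HBSS/MES pH 6.5, 10 µM compound) and receiver basolateral (HBSS/HEPES pH 7.4). For B→A, donor was basolateral (HBSS/HEPES pH 7.4, 10 µM) and receiver apical (HBSS/MES pH 6.5). Incubated at 37 °C for 2 h. Receiver sampled at 30, 60, 90 and 120 min, donor at 0 and 120 min.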

Data set [3] in a line: Intrinsic clearance in Sprague-Dawley rat hepatocytes at 10 uM by LC-MS/MS analysis. Format: ADME, cell-based, Hepatocyte. The settings on record: read-out: CLH. An outline of the steps: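 Cryopreserved hepatocytes (Sprague-Dawley rat, beagle dog, human) incubated with compound at 10 µM, 37 °C, for up to 4 h. About 0.5×10^6 cells/well for rat and dog, 0.24×10^6 for human.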

The test system of a further data set is Salmonella typhimurium. As to the kind of experiment: Mutagenicity in Salmonella typhimurium TA98 assessed as increase in number of revertant colonies at 3 to 3000 ug/plate in presence of S9 fraction by Ames test. Format: toxicity. The settings on record: salmonella enterica subsp. enterica serovar typhimurium. Put shortly:
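Ames test, TA98 and TA100. Overnight broth cultures preincubated 20 min at 35-37 °C with compound (DMSO stock) plus Aroclor 1254-induced rat liver S9 mix or PBS, then plated in top agar with 0.05 mM histidine/biotin. Final 3-3000 µg/plate; revertants counted after 72 h at 37 °C. ≥3-fold over vehicle = mutagenic; ≤50% = cytotoxic.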

For data set [4], the system named is U-266. As to the kind of experiment: Induction of apoptosis in human U266 cells at 5 uM after 24 hrs in presence of bortezomib by Annexin V/propidium iodide staining based flow cytometry. Format: functional, cell-based.
The test system of a further data set is RPMI-8226. As to the kind of experiment: Cell cycle arrest in human RPMI8226 cells assessed as accumulation at sub-G1 phase at 5 uM after 24 hrs by propidium iodide staining based flow cytometry (reference value: 12.25%). Format: functional.
The subject of the next data set is Mus musculus. As to the kind of experiment: Toxicity in nude mouse xenografted with human RPMI8226 cells assessed as change in body weight at 30 mg/kg, iv or ip administered for 5 days followed by 2 days off for 35 days cotreated with bortezomib. The class given is organism-based. The settings on record: in vivo. An outline of the steps: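 Male 8-week nude mice implanted sc with 1×10^7 RPMI 8226 cells, randomized at ~200 mm3 (n = 8). […] Vehicle: 0.5% EtOH/0.5% Cremophor in 5% dextran.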

Data set [5] has as its system NCI-H929. As to the kind of experiment: Induction of apoptosis in human NCI-H929 cells at 5 uM after 24 hrs by Annexin V/propidium iodide staining based flow cytometry. Format: functional, cell-based.
The test system of data set [6] is NCI-H929. As to the kind of experiment: Cell cycle arrest in human NCI-H929 cells assessed as accumulation at sub-G1 phase at 5 uM after 24 hrs by propidium iodide staining based flow cytometry (reference value: 5.59%). Format: functional.
In data set [7] the test system is NCI-H929. As to the kind of experiment: Cell cycle arrest in human NCI-H929 cells assessed as accumulation at G2/M phase at 5 uM after 24 hrs in presence of bortezomib by propidium iodide staining based flow cytometry (reference value: 31.63%). Format: functional.
For data set [8], the system named is NCI-H929. As to the kind of experiment: Cell cycle arrest in human NCI-H929 cells assessed as accumulation at G2/M phase at 5 uM after 24 hrs by propidium iodide staining based flow cytometry (reference value: 31.63%). Format: functional.
In data set [9] the test system is U-266. As to the kind of experiment: Cell cycle arrest in human U266 cells assessed as accumulation at sub-G1 phase at 5 uM after 24 hrs by propidium iodide staining based flow cytometry (reference value: 10.76%). Format: functional.

Chain of Histone deacetylase 1 (Q13547 whole entry): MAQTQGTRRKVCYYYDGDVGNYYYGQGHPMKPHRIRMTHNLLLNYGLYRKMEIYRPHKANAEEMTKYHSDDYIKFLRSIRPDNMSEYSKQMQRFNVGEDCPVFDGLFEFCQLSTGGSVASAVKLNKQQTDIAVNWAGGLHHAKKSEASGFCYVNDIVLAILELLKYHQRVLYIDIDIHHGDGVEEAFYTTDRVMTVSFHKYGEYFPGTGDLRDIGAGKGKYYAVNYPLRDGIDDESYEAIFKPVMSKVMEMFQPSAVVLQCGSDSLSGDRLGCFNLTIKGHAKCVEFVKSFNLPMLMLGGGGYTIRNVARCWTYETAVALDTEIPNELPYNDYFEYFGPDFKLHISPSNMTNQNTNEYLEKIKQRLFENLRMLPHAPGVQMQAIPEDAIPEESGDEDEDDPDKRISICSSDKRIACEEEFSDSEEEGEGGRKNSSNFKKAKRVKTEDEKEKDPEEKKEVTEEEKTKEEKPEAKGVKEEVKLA
Chain of Histone deacetylase 4 (P56524 whole entry, the tested form may be a part): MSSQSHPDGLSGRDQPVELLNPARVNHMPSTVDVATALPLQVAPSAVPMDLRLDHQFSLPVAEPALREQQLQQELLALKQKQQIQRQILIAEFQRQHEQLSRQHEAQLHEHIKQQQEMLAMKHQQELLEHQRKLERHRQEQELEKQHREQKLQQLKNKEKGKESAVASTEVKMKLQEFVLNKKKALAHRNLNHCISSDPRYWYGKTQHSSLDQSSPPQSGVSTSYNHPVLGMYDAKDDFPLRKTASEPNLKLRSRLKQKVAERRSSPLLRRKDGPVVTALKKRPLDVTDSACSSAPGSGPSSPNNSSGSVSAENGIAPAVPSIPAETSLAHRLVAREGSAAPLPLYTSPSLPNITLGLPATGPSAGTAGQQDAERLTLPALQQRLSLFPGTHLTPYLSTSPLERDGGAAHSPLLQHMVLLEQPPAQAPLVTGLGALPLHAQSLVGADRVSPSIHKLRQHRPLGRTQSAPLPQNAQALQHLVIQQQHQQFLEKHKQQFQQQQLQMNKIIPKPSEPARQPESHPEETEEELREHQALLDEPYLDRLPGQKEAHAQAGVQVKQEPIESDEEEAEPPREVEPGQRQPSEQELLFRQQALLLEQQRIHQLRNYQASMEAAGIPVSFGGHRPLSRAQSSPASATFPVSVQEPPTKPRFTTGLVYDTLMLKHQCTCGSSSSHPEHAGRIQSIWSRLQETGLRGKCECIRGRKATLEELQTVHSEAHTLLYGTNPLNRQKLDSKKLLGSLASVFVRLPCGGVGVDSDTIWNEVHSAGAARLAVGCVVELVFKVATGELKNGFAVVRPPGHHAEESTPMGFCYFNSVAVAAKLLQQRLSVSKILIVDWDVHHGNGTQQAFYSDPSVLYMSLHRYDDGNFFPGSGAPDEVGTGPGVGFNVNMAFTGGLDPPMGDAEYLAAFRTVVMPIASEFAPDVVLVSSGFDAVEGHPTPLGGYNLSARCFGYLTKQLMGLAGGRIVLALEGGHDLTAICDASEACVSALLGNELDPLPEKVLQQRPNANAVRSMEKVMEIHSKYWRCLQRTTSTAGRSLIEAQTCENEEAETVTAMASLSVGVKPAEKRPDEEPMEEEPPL

For `O=C(NO)c1ccc(CNc2cccc3ncccc23)cc1`, the pIC50 at Histone deacetylase 1 is 5.15; at Histone deacetylase 4, 5.32. In addition, the inhibition result in [1] was “Dose-dependent effect”.

Consider `O=C(NO)c1ccc(CNc2cccc3cccnc23)cc1`, for which the recovery at 2 h, 10 µM in data set [2] was determined as 72.2%. In addition, the CLint scaled at 10 µM in data set [3] came to 151 mL/min/kg. For the same molecule, the Activity entry in the data set with Salmonella typhimurium was “Non-Toxic”; in the data set on RPMI-8226 it was 12.88%; in the data set on Mus musculus, “Non-Toxic”; with NCI-H929 [6] it was 24.71%; with NCI-H929 [7] it was 1.73%; in the data set with NCI-H929 [8], 31.28%. The Activity in the data set with U-266 [9] turned out to be 17.82%. Moreover, the outcome in the data set on U-266 [4] and in the data set with NCI-H929 [5] was Active. Also, the pIC50 at Histone deacetylase 1 is 5.02; at Histone deacetylase 4 it was 5.35. For the same molecule, the inhibition result in data set [1] was “Dose-dependent effect”.
